Screens (PubChem BioAssay)
FN deposit inh – fibronectin deposition inhibition; inhibition, % at 12.6 µM; 350,000 tested, 0.086% active; AID 743247; AH1F fibroblasts, Alexa488-fibronectin deposition fluorescence, overnight;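 active = mean inhibition across replicates of 30% or more, regardless of how many single replicates reach that level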
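material = AH1F fibroblast monolayer depositing Alexa488-labelled fibronectin into matrix | amount = 10000 AH1F cells/well | buffer or medium = DMEM plus 2% serum, read in PBS | incubation = 1 h cell adhesion before compound, then overnight fibronectin incubation | detection = fluorescence at 485 nm excitation, 525 nm emission | evaluation = percent inhibition as loss of matrix-bound fibronectin fluorescence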
AF4-AF9 inh – blocks AF4 peptide binding to human AF9; P42568; AlphaScreen, biotin-AF4 peptide binding to FLAG-AF9; inhibition, % at 10 µM; 350,000 tested, 0.47% active;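 active = every replicate reaching a set inhibition limit, whatever the replicate mean, cut at about 25% in these data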
N-glyco inh – N-linked glycosylation inhibition; D54 ERlucT glycosylation luciferase reporter, 24 h; percent of 100 nM tunicamycin response; reporter increase, % at 12.5 µM; 360,000 tested, 0.23% active;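 active = mean luciferase reporter signal, scaled so untreated is 0 and the glycosylation-blocking control 100, at or above a set limit in every replicate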;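 note: luciferase carries N-glycosylation sites so blocking glycosylation raises the light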
RAD54 branch – inhibitors of human RAD54 branch migration | Q92698 | RAD54 Holliday junction branch migration, FAM/BHQ fluorescence | inhibition, % at 10.4 µM | 360,000 tested, 0.14% active | AID 602329;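 active = mean normalized replicate activity at least 40 and at least half of replicates scoring 40 or more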;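 note: inhibitors cause a drop in the FAM fluorescence signal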
Target sequence (Q92698 whole entry, looked up): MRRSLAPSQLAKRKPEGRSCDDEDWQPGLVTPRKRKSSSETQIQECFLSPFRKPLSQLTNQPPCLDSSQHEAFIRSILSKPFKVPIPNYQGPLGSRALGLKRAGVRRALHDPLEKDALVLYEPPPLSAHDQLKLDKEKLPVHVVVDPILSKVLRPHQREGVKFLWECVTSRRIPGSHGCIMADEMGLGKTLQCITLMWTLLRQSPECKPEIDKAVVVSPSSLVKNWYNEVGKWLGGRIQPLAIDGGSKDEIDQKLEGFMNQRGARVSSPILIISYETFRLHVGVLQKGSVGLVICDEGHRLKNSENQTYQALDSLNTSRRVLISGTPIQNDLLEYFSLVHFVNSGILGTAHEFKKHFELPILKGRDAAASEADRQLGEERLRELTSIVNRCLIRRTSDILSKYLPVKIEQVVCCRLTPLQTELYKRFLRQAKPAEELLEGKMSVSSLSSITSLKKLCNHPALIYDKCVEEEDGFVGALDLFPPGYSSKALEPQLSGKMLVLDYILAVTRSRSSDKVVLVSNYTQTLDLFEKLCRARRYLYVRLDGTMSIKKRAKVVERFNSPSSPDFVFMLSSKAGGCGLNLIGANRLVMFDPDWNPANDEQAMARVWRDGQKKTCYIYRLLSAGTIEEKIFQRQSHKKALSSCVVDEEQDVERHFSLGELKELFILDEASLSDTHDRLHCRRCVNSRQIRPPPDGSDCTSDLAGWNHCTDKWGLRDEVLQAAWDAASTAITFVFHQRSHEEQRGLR
NSD2 inh – blocks human histone methyltransferase NSD2. O96028. NSD2 peptide methylation, AlphaScreen, 120 min. inhibition, % at 12.5 µM. 310,000 tested, 0.54% active. AID 743445; in the data active = inhibition above about 50%
RAD52 inh – inhibitors of human RAD52 DNA annealing. P43351. recombinant RAD52 DNA annealing, FRET fluorescence. inhibition, % at 18.7 µM. 360,000 tested, 0.46% active. AID 651710;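 active = every replicate showing at least 50% inhibition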
A number is an active result. The list is not random: actives were taken first. Their share in the collection is about 1.2%.

CC(C(=O)NCCN1CCOCC1)c1ccc([N+](=O)[O-])cc1 (centres undefined) was read as FN deposit inh inactive, AF4-AF9 inh inactive, N-glyco inh inactive, NSD2 inh inactive and RAD52 inh inactive.
Cc1ccccc1Nc1c(-c2ccccn2)nc2c(C)cccn12 was read as FN deposit inh inactive, AF4-AF9 inh 34, N-glyco inh inactive, RAD54 branch inactive, NSD2 inh inactive and RAD52 inh inactive.
Cc1noc(C)c1S(=O)(=O)Nc1ccc2c(c1)C(=O)N([C@@H](C)CO)C[C@@H](C)[C@H](CN(C)S(=O)(=O)c1ccc(F)cc1)OCCCC[C@H](C)O2 was read as AF4-AF9 inh inactive, RAD54 branch inactive and RAD52 inh 94.
For COCC(=O)Nc1ccc2c(c1)OC[C@H](C)N(C(=O)c1cnccn1)C[C@H](C)[C@@H](OC)CN(C)C2=O the results were FN deposit inh inactive, AF4-AF9 inh inactive and RAD52 inh inactive.
Screening COc1ccc(/C(C)=N/NC(=O)c2ccccc2OCc2ccccc2)c(OC)c1 returned AF4-AF9 inh inactive, N-glyco inh 32, RAD54 branch inactive, NSD2 inh inactive and RAD52 inh inactive.
For COc1ccccc1C(=O)Nc1ccc2c(c1)C(=O)N(C)[C@@H]1CC[C@H](CC(=O)NCc3ccc(Cl)c(Cl)c3)O[C@@H]1CO2 the results were FN deposit inh inactive, AF4-AF9 inh inactive, RAD54 branch inactive and RAD52 inh inactive.
`C[C@H]1CN([C@@H](C)CO)C(=O)c2cc(C#CC3(O)CCCC3)cnc2O[C@H]1CN(C)Cc1ccccn1` gave AF4-AF9 inh inactive, RAD54 branch inactive and RAD52 inh inactive.
For Cc1ccc(CN2CCC(=O)N2)cc1 the results were FN deposit inh inactive, AF4-AF9 inh inactive, N-glyco inh inactive, RAD54 branch inactive, NSD2 inh inactive and RAD52 inh inactive.
Screening Cc1cc(N2CCOCC2)ccc1/C=C1\SC(=O)N(C(C)C)C1=O returned N-glyco inh inactive and RAD54 branch inactive.
Cc1nc2ccc3nc(NC(=O)C4COc5ccccc5O4)sc3c2s1 (centres undefined) was read as FN deposit inh inactive, AF4-AF9 inh 47.6, N-glyco inh inactive, RAD54 branch inactive and RAD52 inh inactive.
Screening Cc1ccc(S(=O)(=O)NC2=C(N3CCN(c4ccccc4F)CC3)C(=O)c3ccccc3C2=O)cc1 returned FN deposit inh inactive, AF4-AF9 inh 35, N-glyco inh inactive, RAD54 branch inactive, NSD2 inh inactive and RAD52 inh inactive.
`CN1C(=O)c2cc(NC(=O)C3CC3)ccc2OC[C@@H]2O[C@@H](CC(=O)NCc3ccccc3F)CC[C@H]21` gave FN deposit inh inactive, AF4-AF9 inh inactive and RAD52 inh inactive.
For O=C(OCCC12CC3CC(CC(C3)C1)C2)c1ccc(NCc2cc(O)ccc2O)cc1 the results were FN deposit inh inactive, AF4-AF9 inh 27.9, N-glyco inh inactive, NSD2 inh inactive and RAD52 inh inactive.
Screening CC(=O)Nc1ccc(S(=O)(=O)NC2=C(N3CCN(c4ccc(F)cc4)CC3)C(=O)c3ccccc3C2=O)cc1 returned FN deposit inh inactive, AF4-AF9 inh 45, N-glyco inh inactive, RAD54 branch inactive, NSD2 inh inactive and RAD52 inh inactive.
C[C@H](NC(=O)c1[nH]cnc1C(=O)Nc1ccccc1)C(=O)OC(C)(C)C was read as FN deposit inh inactive, AF4-AF9 inh 47.0, N-glyco inh inactive, RAD54 branch inactive and RAD52 inh inactive.
For C[C@H]1CN([C@@H](C)CO)C(=O)c2cccc(N(C)C)c2O[C@H]1CN(C)C(=O)Nc1ccc2c(c1)OCO2 the results were FN deposit inh inactive, AF4-AF9 inh inactive, RAD54 branch inactive and RAD52 inh inactive.
COc1ccccc1-c1ccc(C2[C@@H]3CN(S(=O)(=O)c4ccccc4C)C[C@H]2N3)cc1 (some centres undefined) was read as FN deposit inh inactive, AF4-AF9 inh inactive and RAD52 inh 51.
Screening COc1ccc(S(=O)(=O)N(C)C[C@@H]2OCCCC[C@H](C)Oc3ccc(NS(C)(=O)=O)cc3C(=O)N([C@H](C)CO)C[C@H]2C)cc1 returned AF4-AF9 inh inactive, RAD54 branch inactive and RAD52 inh inactive.
For C[C@@H]1CCCCO[C@@H](CN(C)C(=O)Nc2ccccc2)[C@@H](C)CN([C@@H](C)CO)C(=O)c2cc(NC(=O)Nc3ccc(C(F)(F)F)cc3)ccc2O1 the results were AF4-AF9 inh 35.3 and RAD52 inh inactive.
For NC(=O)CC(NC(=O)c1ccc(Br)cc1)c1ccc(N2CCN(c3ccccc3)CC2)c([N+](=O)[O-])c1 (centres undefined) the results were FN deposit inh inactive, AF4-AF9 inh inactive, N-glyco inh inactive, RAD54 branch inactive and RAD52 inh inactive.
`NC(=O)CC(NC(=O)Cc1ccc(Br)cc1)c1ccc(NC2CCCC2)c([N+](=O)[O-])c1` (centres undefined) gave FN deposit inh inactive, N-glyco inh 38 and RAD54 branch inactive.
Screening CCC(C)N1C(=O)S/C(=C/c2ccc(N3CCOCC3)cc2C)C1=O (centres undefined) returned FN deposit inh inactive, AF4-AF9 inh 26.3, N-glyco inh inactive, NSD2 inh inactive and RAD52 inh inactive.
For O=C(O)C[C@H]1C[C@H]2c3cc(NC(=O)Nc4ccccc4)ccc3O[C@H]2[C@H](CO)O1 the results were FN deposit inh inactive, AF4-AF9 inh inactive, RAD54 branch inactive and RAD52 inh inactive.
c1ccc2[nH]c3cc4ncnc4cc3nc2c1 was read as FN deposit inh inactive, AF4-AF9 inh inactive, N-glyco inh 26.1, NSD2 inh inactive and RAD52 inh inactive.
Screening O=C1N[C@@H](Cc2ccccc2)COCc2cn(nn2)CC[C@@H]1Cc1ccc(Cl)cc1 returned FN deposit inh inactive.
CCOC(=O)c1c(NC(C)=O)sc2c(OC)cccc12 was read as FN deposit inh inactive, N-glyco inh inactive, RAD54 branch inactive and NSD2 inh inactive.
Screening CNCCCN1c2ccccc2CCc2ccccc21 returned FN deposit inh inactive, AF4-AF9 inh inactive, N-glyco inh inactive, RAD54 branch inactive and RAD52 inh inactive.
For Cc1ccc2c(c1)cc(CN(C(=O)N1CCOCC1)C1CCCC1)c1nnnn12 the results were FN deposit inh inactive, AF4-AF9 inh inactive, N-glyco inh 40.2, NSD2 inh inactive and RAD52 inh inactive.
Screening C[C@H](CO)N1C[C@H](C)[C@@H](CN(C)S(C)(=O)=O)Oc2ccc(NC(=O)Nc3cccc4ccccc34)cc2CC1=O returned AF4-AF9 inh inactive, RAD54 branch inactive and RAD52 inh inactive.
For C[C@@H]1CCCCO[C@@H](CN(C)C(=O)Nc2ccc3c(c2)OCO3)[C@@H](C)CN([C@@H](C)CO)C(=O)c2cc(NC(=O)Nc3ccc4c(c3)OCO4)ccc2O1 the results were FN deposit inh inactive, AF4-AF9 inh inactive and RAD52 inh inactive.
`C[C@H]1CN([C@@H](C)CO)C(=O)c2cc(NC(=O)CCN3CCOCC3)ccc2O[C@@H]1CN(C)Cc1ccc(C(=O)O)cc1` gave AF4-AF9 inh inactive, RAD54 branch inactive and RAD52 inh inactive.
N#Cc1cccc(-c2ccc(C3[C@H]4CNC[C@@H]3N4S(=O)(=O)c3ccccc3)cc2)c1 (some centres undefined) was read as FN deposit inh inactive, AF4-AF9 inh inactive and RAD52 inh inactive.
